ChEMBL document CHEMBL2040797, “Synthesis of benzimidazoles bearing oxadiazole nucleus as anticancer agents” (2012)

What was measured:
Format in all cases: functional
HCT-116 = assay: Growth inhibition of human HCT116 cells at 10 uM after 48 hrs by sulforhodamine B assay; details: HCT-116, 48 h, read-out: GI
Method in brief: (§1)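 NCI one-dose primary screen at 10 (printed mM) across the 60-line panel. Cells in RPMI 1640 with 5% FBS and 2 mM L-glutamine, plated at 5000–40,000 cells/well and incubated 24 h before dosing. Exposure 48 h at 37 °C, 5% CO2. Adherent cells were fixed with cold TCA, suspension cells fixed after settling. SRB stain, absorbance 515 nm. Reported as percent growth of treated cells relative to control.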

OVCAR-3 [1] = assay: Growth inhibition of human OVCAR3 cells at 10 uM after 48 hrs by sulforhodamine B assay; details: OVCAR-3, 48 h, read-out: GI; method in brief: as §1
SK-MEL-5 = assay: Cytotoxicity against human SK-MEL-5 cells after 48 hrs by sulforhodamine B assay; details: SK-MEL-5, 48 h
Method in brief: (§2)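 NCI 60-panel screen. Cells were grown in RPMI 1640 with 5% FBS and L-glutamine and plated at 5000–40,000 cells/well according to doubling time. They were preincubated 24 h at 37 °C, 5% CO2, then exposed 48 h to five 10-fold dilutions. Adherent cells were fixed with cold TCA, final 10%; suspension cells were fixed after settling. Cells were stained with 0.4% SRB and read at 515 nm. Tz/C/Ti growth curves gave GI50, TGI and LC50.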

MDA-MB-435 [2] = assay: Cytotoxicity against human MDA-MB-435 cells after 48 hrs by sulforhodamine B assay; details: MDA-MB-435, 48 h; method in brief: as §2
NCI-H460 = assay: Growth inhibition of human NCI-H460 cells at 10 uM after 48 hrs by sulforhodamine B assay; details: NCI-H460, 48 h, read-out: GI; method in brief: as §1
HOP-62 = assay: Growth inhibition of human HOP62 cells at 10 uM after 48 hrs by sulforhodamine B assay; details: HOP-62, 48 h, read-out: GI; method in brief: as §1
Malme-3M = assay: Cytotoxicity against human MALME-3M cells after 48 hrs by sulforhodamine B assay; method in brief: as §2
KM12 = assay: Growth inhibition of human KM12 cells at 10 uM after 48 hrs by sulforhodamine B assay; details: KM12, 48 h, read-out: GI; method in brief: as §1
MDA-MB-435 [3] = assay: Growth inhibition of human MDA-MB-435 cells at 10 uM after 48 hrs by sulforhodamine B assay; details: MDA-MB-435, 48 h, read-out: GI; method in brief: as §1
DU-145 = assay: Growth inhibition of human DU145 cells at 10 uM after 48 hrs by sulforhodamine B assay; details: DU-145, 48 h, read-out: GI; method in brief: as §1
SK-MEL-28 = assay: Cytotoxicity against human SK-MEL-28 cells after 48 hrs by sulforhodamine B assay; details: SK-MEL-28, 48 h; method in brief: as §2
HL-60(TB) = assay: Growth inhibition of human HL-60(TB) cells at 10 uM after 48 hrs by sulforhodamine B assay; details: HL-60, 48 h, read-out: GI
Method in brief: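 NCI 60-panel primary one-dose screen. Cells are grown in RPMI 1640 with 5% FBS, plated by doubling time and pre-incubated 24 h at 37 °C, 5% CO2. They are exposed for 48 h to a single concentration. Settled suspension cells are fixed, then SRB-stained with absorbance at 515 nm. Output is percent growth of treated cells relative to untreated control, reported as a mean graph.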

SNB-75 = assay: Cytotoxicity against human SNB75 cells after 48 hrs by sulforhodamine B assay; details: SNB-75, 48 h; method in brief: as §2
CAKI-1 = assay: Growth inhibition of human Caki1 cells at 10 uM after 48 hrs by sulforhodamine B assay; details: CAKI-1, 48 h, read-out: GI; method in brief: as §1
BT-549 [4] = assay: Growth inhibition of human BT549 cells at 10 uM after 48 hrs by sulforhodamine B assay; details: BT-549, 48 h, read-out: GI; method in brief: as §1
COLO 205 = assay: Cytotoxicity against human COLO205 cells after 48 hrs by sulforhodamine B assay; details: COLO 205, 48 h; method in brief: as §2
TK-10 = assay: Growth inhibition of human TK10 cells at 10 uM after 48 hrs by sulforhodamine B assay; details: TK-10, 48 h, read-out: GI
Method in brief: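 NCI-60 single-dose screen. Cells grown in RPMI 1640 with 5% FBS and L-glutamine, plated at 5000–40,000 cells/well by doubling time, and preincubated 24 h at 37 °C, 5% CO2. Compound stocks in DMSO, added at one concentration, then incubated 48 h. Adherent cells fixed with cold TCA (10% final), stained with 0.4% SRB, dye solubilized in 10 mM Tris base, A515 read. Reported as percent growth relative to untreated control.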

NCI/ADR-RES = assay: Cytotoxicity against human NCI/ADR-RES cells after 48 hrs by sulforhodamine B assay; method in brief: as §2
OVCAR-3 [5] = assay: Cytotoxicity against human OVCAR3 cells after 48 hrs by sulforhodamine B assay; details: OVCAR-3, 48 h; method in brief: as §2
U-251 = assay: Cytotoxicity against human U251 cells after 48 hrs by sulforhodamine B assay; details: U-251, 48 h
Method in brief: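 NCI 60 panel five-dose screen. Cells in RPMI 1640 with 5% FBS and 2 mM L-glutamine, plated at 5000–40,000 cells/well and preincubated 24 h. Compounds were tested at five 10-fold concentrations (0.01–100) for 48 h at 37 °C, 5% CO2. Cells were fixed with TCA and stained with SRB, absorbance 515 nm. GI50, TGI and LC50 were taken from % growth curves against time-zero and control.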

[6] = Cytotoxicity against human Hs 578T cells after 48 hrs by sulforhodamine B assay; method in brief: as §2
NCI-H322M = assay: Growth inhibition of human NCI-H322M cells at 10 uM after 48 hrs by sulforhodamine B assay; details: read-out: GI; method in brief: as §1
MDA-MB-468 = assay: Cytotoxicity against human MDA-MB-468 cells after 48 hrs by sulforhodamine B assay; details: MDA-MB-468, 48 h; method in brief: as §2
MOLT-4 = assay: Growth inhibition of human MOLT4 cells at 10 uM after 48 hrs by sulforhodamine B assay; details: MOLT-4, 48 h, read-out: GI; method in brief: as §1
BT-549 [7] = assay: Cytotoxicity against human BT549 cells after 48 hrs by sulforhodamine B assay; details: BT-549, 48 h; method in brief: as §2
[8] = read-out: LC50 (the source's name)

O=C(CCc1nnc(-c2ccc(Cl)cc2Cl)o1)c1nc2ccccc2[nH]1
inhibition of growth at 10 µM (HCT-116): 77.9% | inhibition of growth at 10 µM (OVCAR-3 [1]): 33.6% | GI50 (SK-MEL-5): 2.88 µM | TGI (SK-MEL-5): 14.9 µM | CC50 (SK-MEL-5; [8]): 64.6 µM | GI50 (MDA-MB-435 [2]): 2 µM | TGI (MDA-MB-435 [2]): 4.77 µM | CC50 (MDA-MB-435 [2]; [8]): 100 µM | inhibition of growth at 10 µM (NCI-H460): 22.7% | inhibition of growth at 10 µM (HOP-62): 28.4% | GI50 (Malme-3M): 13 µM | TGI (Malme-3M): 52.6 µM | CC50 (Malme-3M; [8]): 100 µM | inhibition of growth at 10 µM (KM12): 71.3% | inhibition of growth at 10 µM (MDA-MB-435 [3]): 101% | inhibition of growth at 10 µM (DU-145): 17.8% | GI50 (SK-MEL-28): 12.7 µM | TGI (SK-MEL-28): 42.7 µM | CC50 (SK-MEL-28; [8]): 100 µM | inhibition of growth at 10 µM (HL-60(TB)): 134% | GI50 (SNB-75): 18.7 µM | CC50 (SNB-75; [8]): 100 µM | inhibition of growth at 10 µM (CAKI-1): 40.2% | inhibition of growth at 10 µM (BT-549 [4]): 43.6% | GI50 (COLO 205): 2.66 µM | TGI (COLO 205): 7.08 µM | CC50 (COLO 205; [8]): 100 µM | inhibition of growth at 10 µM (TK-10): 36% | GI50 (NCI/ADR-RES): 5.4 µM | TGI (NCI/ADR-RES): 100 µM | CC50 (NCI/ADR-RES; [8]): 100 µM | GI50 (OVCAR-3 [5]): 5.63 µM | TGI (OVCAR-3 [5]): 24.8 µM | CC50 (OVCAR-3 [5]; [8]): 90.7 µM | GI50 (U-251): 10.9 µM | TGI (U-251): 77.6 µM | CC50 (U-251; [8]): 100 µM | GI50 [6]: 9.71 µM | TGI [6]: 93.9 µM | CC50 [6, 8]: 100 µM | inhibition of growth at 10 µM (NCI-H322M): 24% | GI50 (MDA-MB-468): 0.797 µM | TGI (MDA-MB-468): 12.2 µM | CC50 (MDA-MB-468; [8]): 100 µM | inhibition of growth at 10 µM (MOLT-4): 79.3% | GI50 (BT-549 [7]): 7.54 µM | TGI (BT-549 [7]): 92.5 µM | CC50 (BT-549 [7]; [8]): 100 µM
